Source: PubChem
Shown are actives, neighbours in structure and some others; about 2.3% of the full set was active somewhere.
HIV Env fusion – inhibitors of HIV-1 Env-driven cell-cell fusion, primary screen, HeLa-JRFL effector, CEM21 target cells, luciferase; inhibition, % at 12.3 µM; AID 651610, 2012; 360,000 compounds, 1.1% hits;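 active = mean replicate inhibition score of at least 50 and every replicate individually at or above 50; inconclusive = only one of the two criteria met; inactive = mean below 50 and not all replicates reaching 50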;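 also: 0% = plate neutral controls and 100% = maraviroc near 300 nM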
PfHsp90 set2 – growth inhibition of PfHsp90-expressing yeast, primary screen, antimalarial PfHsp90 inhibitor project, S. cerevisiae, BacTiter-Glo luminescence, single point, set 2; inhibition, % at 9.4 µM; BacTiter-Glo ATP, 48 h; yeast lacking PDR1 and PDR3 efflux regulators; 310,000 compounds, 0.32% hits;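 active = every replicate shows inhibition above about 80%, whatever the replicate mean, limit read from the data; inconclusive = mean inhibition reaches the set limit but some replicate falls short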;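 also: 0% = DMSO neutral controls and 100% = 20 µM radicicol positive controls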
Arr AP2 block – inhibitors of beta-arrestin/AP2 binding, primary screen, biochemical, GPCR trafficking, flow cytometry. AID 504490, 2011. FITC-arrestin peptide / GST-AP2 beads; AP2 beta2 appendage carries R879A mutation. 340,000 compounds, 0.31% hits. inhibition, % at 10 µM. beta-arrestin 1 C-terminal peptide binding to AP2 beta2-adaptin appendage (human);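 active = inhibition above a set limit, near 3 SD of compounds lacking own fluorescence, cut at about 54% in these data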;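 also: plate controls were DMSO wells for no effect and 5 µM unlabelled arrestin peptide for full effect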
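system = GST-tagged AP2 beta2-adaptin appendage (R879A) on 4 µm glutathione beads | reagent = FITC-labelled arrestin peptide probe, 50 nM final | schedule = compound with beads 12 min RT, then probe 1 h RT | signal = HyperCyt-sampled flow cytometry, FL1 channel, ex 488/em 535 nm | read-out = percent response from loss of bead-bound FITC fluorescence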
N-glyco inh – increase of ERlucT glycosylation luciferase signal, primary screen, N-linked glycosylation inhibitor project, D54 ERlucT cells, luminescence, set 2. D54 ERlucT glycosylation luciferase reporter, 24 h; percent of 100 nM tunicamycin response. 360,000 compounds, 0.23% hits. AID 588692, 2011. reporter increase, % at 12.5 µM;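 active = mean luciferase reporter signal, scaled so untreated is 0 and the glycosylation-blocking control 100, at or above a set limit in every replicate; inconclusive = mean reaches the limit but not every replicate does; inactive = mean below the limit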;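 also: luciferase carries N-glycosylation sites so blocking glycosylation raises the light; 0% = median of neutral control wells and 100% = median of 100 nM tunicamycin wells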
Rtt109 HAT inh – inhibitors of C. albicans Rtt109/Vps75 HAT, primary screen, biochemical, ThioGlo CoA-SH fluorescence, plate reader. purified Rtt109/Vps75, 4 h. inhibition, % at 34.9 µM. 330,000 compounds, 0.16% hits. AID 540336, 2011;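 active = inhibition of at least 50% in every replicate; inconclusive = best replicate reaches 50% inhibition but some replicates fall short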
Target sequence (Q5AAJ8 whole entry, looked up): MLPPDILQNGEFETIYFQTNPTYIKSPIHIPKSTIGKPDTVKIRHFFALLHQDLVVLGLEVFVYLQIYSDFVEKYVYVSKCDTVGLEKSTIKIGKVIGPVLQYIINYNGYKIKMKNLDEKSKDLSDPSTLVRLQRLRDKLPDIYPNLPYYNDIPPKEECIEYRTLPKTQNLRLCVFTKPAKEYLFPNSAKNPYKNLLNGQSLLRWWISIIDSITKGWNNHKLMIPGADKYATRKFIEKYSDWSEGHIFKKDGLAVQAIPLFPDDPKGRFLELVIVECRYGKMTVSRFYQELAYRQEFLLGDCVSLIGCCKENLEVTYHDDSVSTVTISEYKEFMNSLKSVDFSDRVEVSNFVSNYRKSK
PAX8 inh HTS – inhibitors of PAX8-driven TPO luciferase reporter, primary screen, RMG-I cells, single concentration | SteadyGlo, 24 h | inhibition, % at 12.6 µM | 360,000 compounds, 1.2% hits | AID 652154, 2013;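 active = mean replicate inhibition at least 60% with every replicate also reaching 60%; inconclusive = only one of the two criteria is met; inactive = mean below 60% and not all replicates reaching 60%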;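 also: luciferase light reporting Pax8 driven TPO promoter activity; plate controls were median of neutral control wells for no effect and mitoxantrone controls for full effect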
The depositor's hits bear a star; i = inactive; ? = inconclusive; . = no result given; ! = not active in a repeat; [ ] = another dose, or the depositor's remark.

SMILES	HIV Env fusion	PfHsp90 set2	Arr AP2 block	N-glyco inh	Rtt109 HAT inh	PAX8 inh HTS
C[C@H]1CN([C@@H](C)CO)C(=O)c2c(c3ccccc3n2C)-c2ccccc2CO[C@@H]1CN(C)C(=O)Nc1ccccc1C(F)(F)F	.	.	.	.	.	24.7
C[C@H]1CN([C@@H](C)CO)C(=O)c2cc(-c3ccc(F)cc3)cnc2O[C@@H]1CN(C)C(=O)c1ccc(F)cc1	-7.3[16.7 µM]	.	.	.	.	.
CCn1c(SCC(=O)NC(=O)NC(C)(C)C)nc2ccccc21	8.0	-1.2	36.9	1.1	2.6	4.3
Cc1ccc(-c2ccc([C@@H]3[C@H](CO)N4CCCCN(C(=O)c5ccc(F)cc5)C[C@@H]34)cc2)cc1	.	.	.	.	.	72.0*
Cn1c(=O)c2c(nc(NC3CCCCC3)n2Cc2ccccc2)n(C)c1=O	-1.0	-16.5	22.8	0.5	2.6	-20.3
CC(=O)NC(CCc1ccc(Cl)c(Cl)c1)c1cccc(O)c(=O)c1 (centres undefined)	21.7	.	.	-14.6	.	91.1*
Cc1noc(C)c1S(=O)(=O)N(C)C[C@@H]1OCCCC[C@@H](C)Oc2ccc(NC(=O)Nc3ccc(C(F)(F)F)cc3)cc2C(=O)N([C@H](C)CO)C[C@H]1C	83.2*[16.7 µM]	.	.	.	.	.
O=C(/C=C/c1ccnc2ccccc12)c1cccs1	-33.3	84.9*	44.4	-11.2	-10.0	-135.0
COc1ccc(-c2cc(C(F)(F)F)nc(S(=O)(=O)CCCC(=O)Nc3cc(C)on3)n2)cc1OC	8.8	-7.2	15.4	-10.5	-3.9	89.9*
COc1ccc(NC(=O)Nc2ccc3c(c2)C(=O)N([C@@H](C)CO)C[C@@H](C)[C@H](CN(C)Cc2ccc(Cl)c(Cl)c2)OCCCC[C@H](C)O3)cc1	59.9*[16.7 µM]	.	.	.	.	52.3
O=C(NCCCn1ccnc1)c1cc(-c2cccs2)on1	i	22.0	-5.8	155.2*	9.1	.
O=S(=O)(NCC[C@H]1CC[C@@H](NS(=O)(=O)c2cccc(F)c2)[C@@H](CO)O1)c1cccc(F)c1	.	.	.	.	.	-10.5
O=C1[C@@H]2C(c3cccnc3)=NO[C@@H]2C(=O)N1c1ccc(Br)cc1	2.2	94.2*	-2.5	0.3	0.3	12.5
CCCCN1C(=O)/C(=C/C=C2\Oc3ccccc3N2CC)SC1=S	0.4	99.4*	3.1	-3.9	7.9	-5.0
CCC(=O)Nc1ccc2c(c1)C(=O)N(C)[C@@H]1CC[C@@H](CC(=O)NCC3CC3)O[C@@H]1CO2	-17.2[16.7 µM]	.	.	.	.	-2.8
CCCOc1ccc(/C=N/NC(=O)CSCc2ccc([N+](=O)[O-])cc2)cc1OCC	.	-7.0	5.5	-4.3	1.3	83.5*
COc1ccc(CNC(=O)CC2C(=O)NCCN2C2Cc3ccccc3C2)cc1 (centres undefined)	61.3*	-23.9	-7.4	2.2	-8.6	18.2
Cc1cc(/C=C2\SC(=S)NC2=O)c(C)n1-c1cccc(O)c1	-170.3	93.8*	5.8	-4.5	21.2	-193.7
COc1cc(/C=C2\SC(=S)N(CCC(=O)Nc3cccc(O)c3)C2=O)cc(OC)c1OC	2.2	4.1	14.2	-6.8	-2.6	-5.8
O=c1[nH]c2ccccc2c2oc(CCl)nc12	14.9	24.0	2.9	-1.9	77.8*	13.9
Cc1ccc(S(=O)(=O)N(C)C[C@@H]2Oc3ccc(NC(=O)C4CCCCC4)cc3CC(=O)N([C@H](C)CO)C[C@@H]2C)cc1	95.0*[16.7 µM]	.	.	.	.	.
Cc1[nH]n(-c2ccc([N+](=O)[O-])cc2)c(=O)c1C=NCCN1CCN(C(=O)c2ccc(F)cc2)CC1	-32.5	-18.1	3.1	1.8	1.6	.
Cc1c(Cl)cccc1N=Cc1ccc([N+](=O)[O-])s1	-292.0	112.2*	-1.7	35.4*	12.0	.
COc1ccc2[nH]c(=O)c(CN(Cc3cccs3)S(=O)(=O)c3cccc4nsnc34)cc2c1	70.0*	-23.1	1.4	-1.1	-0.8	.
C[C@@H]1CN([C@H](C)CO)C(=O)c2cc(NC(=O)Nc3ccc(F)cc3)ccc2O[C@@H](C)CCCCO[C@@H]1CN(C)Cc1ccc(C(F)(F)F)cc1	57.4*[16.7 µM]	.	.	.	.	93.4*
SMILES	HIV Env fusion	PfHsp90 set2	Arr AP2 block	N-glyco inh	Rtt109 HAT inh	PAX8 inh HTS
Cc1ccc(Nc2nc(=O)c3cccnc3s2)cc1	.	-22.6	10.0	-1.1	0.4	.
Cc1cc(NS(=O)(=O)c2ccc(NC(=O)COc3c(C)cc(Br)cc3C)cc2)no1	-7.0	38.6	-10.0	32.7*	6.6	6.5
Cc1ccccc1S(=O)(=O)NCC[C@H]1CC[C@H](NC(=O)C2CC2)[C@H](CO)O1	2.8[16.7 µM]	.	.	.	.	-2.1
COc1ccc(NC(=O)N(C)C[C@@H]2OCCCC[C@@H](C)Oc3ccc(NS(=O)(=O)c4ccc(Cl)cc4)cc3C(=O)N([C@@H](C)CO)C[C@@H]2C)cc1	9.1[16.7 µM]	.	.	.	.	0.1
C[C@H]1CCCCO[C@@H](CN(C)S(=O)(=O)c2ccc(F)cc2)[C@@H](C)CN([C@@H](C)CO)C(=O)c2cc(NC(=O)NC3CCCCC3)ccc2O1	?	.	.	.	.	66.5*
Cc1ccc(S(=O)(=O)C(NC(=O)c2ccccc2)=C(Cl)Cl)cc1	-137.2	8.7	3.2	74.9*	-7.8	10.4
CC(=O)OC1CCC2C3CCC4OC(=O)CCC4C3CCC12C (centres undefined)	-7.9	.	-13.5	0.0	-1.6	5.0
CC=Cc1ccc2n(c1=O)C[C@@H]1[C@@H](CO)[C@H](C(=O)N(C)C)N(C(=O)CC3CC3)[C@H]21 (mixture of isomers)	.	.	.	.	.	-5.1
C[C@@H]1CCCCO[C@@H](CN(C)C(=O)Nc2ccc(C(F)(F)F)cc2)[C@@H](C)CN([C@H](C)CO)C(=O)c2cc(NS(=O)(=O)c3ccc(Cl)cc3)ccc2O1	-1.4[16.7 µM]	.	.	.	.	82.1*!
COc1cccc(C#Cc2ccc([C@@H]3[C@H](C#N)N(C(=O)C4CCCC4)[C@H]3CO)cc2)c1	-19.0[16.7 µM]	.	.	.	.	23.0
CCC(=O)Nc1ccc2c(c1)C(=O)N(C)C[C@@H](OC)[C@@H](C)CN(Cc1ccccn1)[C@@H](C)CO2	-14.4[16.7 µM]	.	.	.	.	-4.8
Cc1cccc2sc(NNC(=O)c3cc(-c4cccs4)nc4ccccc34)nc12	85.2*	-98.5	6.4	-2.8	-5.2	52.0
